The results in this text go back to ChEMBL document CHEMBL2321871, “A novel class of oral direct renin inhibitors: highly potent 3,5-disubstituted piperidines bearing a tricyclic p3-p1 pharmacophore” (J Med Chem, 2013).

In data set [1] the target is T1, Renin (Homo sapiens, UniProt P00797).
T1 sequence (P00797 whole entry): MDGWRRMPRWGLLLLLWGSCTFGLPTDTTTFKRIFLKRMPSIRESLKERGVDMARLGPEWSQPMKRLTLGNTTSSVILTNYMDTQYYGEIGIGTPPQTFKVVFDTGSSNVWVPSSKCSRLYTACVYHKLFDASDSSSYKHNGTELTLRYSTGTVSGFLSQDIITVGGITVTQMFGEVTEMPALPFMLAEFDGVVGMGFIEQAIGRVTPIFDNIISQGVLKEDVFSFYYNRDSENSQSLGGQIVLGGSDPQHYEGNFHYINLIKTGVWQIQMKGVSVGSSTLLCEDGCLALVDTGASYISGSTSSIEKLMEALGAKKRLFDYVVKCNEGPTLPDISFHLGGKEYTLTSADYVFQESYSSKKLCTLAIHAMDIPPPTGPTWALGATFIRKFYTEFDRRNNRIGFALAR
The experiment in a line: Inhibition of human recombinant renin using fluorescence-quenched (RE(EDANS)IHPFHLVIHTK(Dabcyl)R as substrate incubated for 1 hr prior to substrate addition measured after 1 hr by fluorescence polarization assay.

The target in data set [2] is T2, Renin (Homo sapiens) (UniProt P00797).
T2 sequence (whole entry): T1 sequence (P00797 whole entry)
Kind of data set: Inhibition of human recombinant renin using fluorescence-quenched (RE(EDANS)IHPFHLVIHTK(Dabcyl)R as substrate at 100 uM incubated for 1 hr prior to substrate addition measured after 1 hr by fluorescence polarization assay. For orientation: In fluorescence polarisation assays a small probe gives low polarisation when free and higher when bound to something large.

The test system of data set [3] is Rattus norvegicus. Kind of data set: Antihypertensive activity in po dosed telemetered hypertensive double-transgenic rat model expressing human renin and angiotensinogen assessed as reduction of mean arterial blood pressure. In kind it is functional, organism-based. The settings on record: Artery. The procedure, abridged:
(§1)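 Telemetered hypertensive double-transgenic rats given a single oral dose (6 or 30 mg/kg); mean arterial blood pressure monitored for maximal reduction from pre-treatment baseline and time to 50% recovery to baseline.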

Data set [4] in a line: AUC (0 to 24 hrs) in Sprague-Dawley rat at 6 mg/kg, po by HPLC analysis. The class given is ADME, organism-based. On the set-up: time < 24 hr, dose 6 mg/kg, route oral. Particulars: plasma. The method in brief: (§2)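 Fed Sprague–Dawley rats dosed at 2 mg/kg i.v. and 6 mg/kg p.o.; plasma levels followed over 24 h to derive oral AUC(0-24 h), Cmax, t1/2, plasma clearance, Vdss and oral bioavailability.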

Data set [5] is described as follows: Oral bioavailability in Sprague-Dawley rat at 6 mg/kg by HPLC analysis. In kind it is ADME, organism-based. Particulars: in vivo. The method in brief: as §2
In data set [6] the target is T1, Renin. Kind of data set: Inhibition of human plasma renin.
Data set [7] has as its system Rattus norvegicus. Kind of data set: Antihypertensive activity in telemetered hypertensive double-transgenic rat model expressing human renin angiotensinogen assessed as time required for 50 % recovery at 6 mg/kg, po. In kind it is functional. The method in brief:
as §1

Data set [8] can be described thus: Volume of distribution at steady state in Sprague-Dawley rat at 2 mg/kg, iv and 6 mg/kg, po by HPLC analysis. The class given is ADME, organism-based. The settings on record: in vivo, read-out: Vdss. The method in brief:
as §2

Data set [9] can be described thus: Inhibition of human recombinant pepsin A expressed in Escherichia coli using fluorescence-quenched Dabcyl-E-R-Nle-F-L-S-F-P-EDANS as substrate incubated for 1 hr prior to substrate addition measured after 1 hr by fluorescence polarization assay.
The nature of data set [10]: Plasma clearance in Sprague-Dawley rat at 2 mg/kg, iv and 6 mg/kg, po by HPLC analysis. The class given is ADME, organism-based. The procedure, abridged: as §2
For data set [11], the target named is T3, Beta-secretase 2 (Homo sapiens, UniProt Q9Y5Z0).
T3 sequence (Q9Y5Z0 whole entry): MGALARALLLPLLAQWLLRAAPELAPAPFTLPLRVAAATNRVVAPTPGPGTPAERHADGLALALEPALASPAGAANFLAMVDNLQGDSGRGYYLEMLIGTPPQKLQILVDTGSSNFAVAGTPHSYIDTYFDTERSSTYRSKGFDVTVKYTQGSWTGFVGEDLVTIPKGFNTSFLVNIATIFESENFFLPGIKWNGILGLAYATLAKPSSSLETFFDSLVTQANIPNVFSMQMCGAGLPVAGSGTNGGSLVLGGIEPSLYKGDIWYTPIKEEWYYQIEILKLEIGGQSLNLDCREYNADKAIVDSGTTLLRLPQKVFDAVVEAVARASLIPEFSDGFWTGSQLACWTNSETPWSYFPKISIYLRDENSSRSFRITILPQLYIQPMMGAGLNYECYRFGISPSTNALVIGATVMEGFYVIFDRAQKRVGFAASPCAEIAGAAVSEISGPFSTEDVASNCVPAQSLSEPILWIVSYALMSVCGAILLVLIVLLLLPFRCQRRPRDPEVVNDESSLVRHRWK
Kind of data set: Inhibition of human recombinant BACE2 expressed in baculovirus-infected SF9 cells using fluorescence-quenched RE(EDANS)-EVNLDAEF-K(DABSYL)-R as substrate incubated for 1 hr prior to substrate addition measured after 1 hr by fluorescence polarization assay.

Data set [12] concerns the target Beta-secretase 1 (Homo sapiens, UniProt P56817). The experiment in a line: Inhibition of human recombinant BACE1 expressed in baculovirus-infected SF9 cells using fluorescence-quenched RE(EDANS)-EVNLDAEF-K(DABSYL)-R as substrate incubated for 1 hr prior to substrate addition measured after 1 hr by fluorescence polarization assay.
A short description of data set [13]: Cmax in Sprague-Dawley rat at 6 mg/kg, po by HPLC analysis. The class given is ADME, organism-based. On the set-up: dose 6 mg/kg, route oral. Particulars: in vivo. The method in brief: as §2
Data set [14] has as its system Rattus norvegicus. The experiment in a line: Antihypertensive activity in telemetered hypertensive double-transgenic rat model expressing human renin and angiotensinogen assessed as reduction of mean arterial blood pressure at 6 mg/kg, po. In kind it is functional, Artery. The method in brief:
as §1

Data set [15] concerns Rattus norvegicus. Kind of data set: Antihypertensive activity in telemetered hypertensive double-transgenic rat model expressing human renin and angiotensinogen assessed as reduction of mean arterial blood pressure at 30 mg/kg, po. The class given is functional, Artery. The procedure, abridged:
as §1

A short description of data set [16]: Half life in Sprague-Dawley rat at 2 mg/kg, iv and 6 mg/kg, po by HPLC analysis. Particulars: in vivo. The class given is ADME, organism-based. The procedure, abridged: as §2
The test system of data set [17] is Rattus norvegicus. The experiment in a line: Antihypertensive activity in telemetered hypertensive double-transgenic rat model expressing human renin angiotensinogen assessed as time required for 50 % recovery at 30 mg/kg, po. The class given is functional. The procedure, abridged: as §1
Data set [18] deals with T4, Cathepsin E (Homo sapiens, UniProt P14091).
T4 sequence (P14091 whole entry): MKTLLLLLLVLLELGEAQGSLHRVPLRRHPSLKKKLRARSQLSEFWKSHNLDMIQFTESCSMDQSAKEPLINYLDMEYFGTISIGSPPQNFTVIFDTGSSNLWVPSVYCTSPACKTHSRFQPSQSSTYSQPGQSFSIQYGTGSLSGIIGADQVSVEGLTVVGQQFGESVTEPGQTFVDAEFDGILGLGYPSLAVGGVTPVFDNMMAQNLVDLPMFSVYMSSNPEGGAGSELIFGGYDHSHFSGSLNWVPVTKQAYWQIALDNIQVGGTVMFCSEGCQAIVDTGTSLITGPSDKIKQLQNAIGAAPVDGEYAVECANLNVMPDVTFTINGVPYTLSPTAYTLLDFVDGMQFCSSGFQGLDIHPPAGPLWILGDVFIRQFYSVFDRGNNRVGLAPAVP
The experiment in a line: Inhibition of human recombinant cathepsin E expressed in Escherichia coli using fluorescence-quenched Ac-E-D(EDANS)-KPILFFRLG-K(Dabcyl)-E-Amid as substrate incubated for 1 hr prior to substrate addition measured after 1 hr by fluorescence polarization assay.

Data set [19] has as its target Cathepsin D (Homo sapiens, UniProt P07339). Kind of data set: Inhibition of human recombinant cathepsin D expressed in baculovirus-infected SF9 cells using fluorescence-quenched Ac-E-D(EDANS)-KPILFFRLG-K(Dabcyl)-E-Amid as substrate incubated for 1 hr prior to substrate addition measured after 1 hr by fluorescence polarization assay.
In data set [20] the target is T5, Gastricsin (Homo sapiens, UniProt P20142).
T5 sequence (P20142 whole entry): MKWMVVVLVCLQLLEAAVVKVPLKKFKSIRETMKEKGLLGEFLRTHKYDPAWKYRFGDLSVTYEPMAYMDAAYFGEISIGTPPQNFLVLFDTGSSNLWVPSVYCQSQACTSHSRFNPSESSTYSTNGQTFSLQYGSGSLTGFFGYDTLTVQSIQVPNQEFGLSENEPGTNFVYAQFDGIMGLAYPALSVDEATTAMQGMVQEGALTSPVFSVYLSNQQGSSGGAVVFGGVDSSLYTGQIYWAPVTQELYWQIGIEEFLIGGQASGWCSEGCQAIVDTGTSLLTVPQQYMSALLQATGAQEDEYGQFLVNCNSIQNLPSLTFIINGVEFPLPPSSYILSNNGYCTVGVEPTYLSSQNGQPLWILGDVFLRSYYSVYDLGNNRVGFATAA
The experiment in a line: Inhibition of human recombinant pepsin C expressed in Escherichia coli using fluorescence-quenched Dabcyl-E-R-Nle-F-L-S-F-P-EDANS as substrate incubated for 1 hr prior to substrate addition measured after 1 hr by fluorescence polarization assay.

Data set [21] addresses Cytochrome P450 3A4 (Homo sapiens, UniProt P08684). Kind of data set: Time dependent inhibition of CYP3A4 (unknown origin). In kind it is ADME. Particulars: TDE = time-dependent effect.
Data set [22] concerns the target T1, Renin. The experiment in a line: Binding affinity to human recombinant renin by NMR titration analysis.

Chain of Cytochrome P450 3A4 (P08684 whole entry): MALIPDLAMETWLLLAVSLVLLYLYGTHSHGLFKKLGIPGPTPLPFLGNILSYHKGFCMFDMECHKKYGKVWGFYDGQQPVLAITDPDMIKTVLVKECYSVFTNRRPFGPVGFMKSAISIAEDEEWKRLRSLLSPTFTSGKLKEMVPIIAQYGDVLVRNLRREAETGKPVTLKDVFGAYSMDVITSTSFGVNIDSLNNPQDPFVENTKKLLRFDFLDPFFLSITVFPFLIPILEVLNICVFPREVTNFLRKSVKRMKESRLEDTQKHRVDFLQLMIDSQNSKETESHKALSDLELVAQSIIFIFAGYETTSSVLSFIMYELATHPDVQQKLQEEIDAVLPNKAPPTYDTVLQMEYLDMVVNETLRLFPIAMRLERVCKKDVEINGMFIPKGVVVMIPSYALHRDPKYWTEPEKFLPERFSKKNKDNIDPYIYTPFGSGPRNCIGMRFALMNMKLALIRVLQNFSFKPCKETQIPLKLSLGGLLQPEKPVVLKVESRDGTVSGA
Chain of Cathepsin D (P07339 65-162 limits assumed): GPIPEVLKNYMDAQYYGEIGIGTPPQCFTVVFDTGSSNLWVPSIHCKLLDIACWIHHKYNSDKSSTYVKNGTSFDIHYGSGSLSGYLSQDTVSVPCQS
Chain of Cathepsin D (P07339 169-412 limits assumed): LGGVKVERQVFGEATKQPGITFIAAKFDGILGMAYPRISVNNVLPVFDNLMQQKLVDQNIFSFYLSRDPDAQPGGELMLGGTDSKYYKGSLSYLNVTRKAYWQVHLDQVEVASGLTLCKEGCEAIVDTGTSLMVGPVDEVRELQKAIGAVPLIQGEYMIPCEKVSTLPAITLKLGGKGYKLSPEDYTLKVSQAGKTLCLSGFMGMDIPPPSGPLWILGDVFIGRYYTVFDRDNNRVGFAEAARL
Chain of Beta-secretase 1 (P56817 whole entry): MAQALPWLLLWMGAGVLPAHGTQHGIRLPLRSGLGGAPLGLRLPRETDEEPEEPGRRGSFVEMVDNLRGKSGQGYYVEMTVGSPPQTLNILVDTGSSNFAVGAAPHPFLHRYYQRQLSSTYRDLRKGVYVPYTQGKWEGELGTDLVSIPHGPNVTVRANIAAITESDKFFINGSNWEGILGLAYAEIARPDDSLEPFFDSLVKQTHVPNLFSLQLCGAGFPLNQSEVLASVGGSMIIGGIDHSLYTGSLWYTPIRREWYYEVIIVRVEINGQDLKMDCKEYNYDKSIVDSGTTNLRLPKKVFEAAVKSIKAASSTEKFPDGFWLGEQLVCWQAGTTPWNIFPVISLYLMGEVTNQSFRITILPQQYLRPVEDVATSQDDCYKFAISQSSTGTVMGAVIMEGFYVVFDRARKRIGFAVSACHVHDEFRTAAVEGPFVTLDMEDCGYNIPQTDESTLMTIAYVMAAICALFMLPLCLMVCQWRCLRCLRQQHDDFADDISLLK

As a reminder, the IC50 is the point on the concentration scale where inhibition reaches its midpoint. As to `Cc1ccc(S(=O)(=O)N[C@H]2CNC[C@@H](C(=O)NCC(c3ccccc3)c3ccccc3)C2)cc1` (racemic), the concentration for half-maximal inhibition (IC50) in [1] came out at 1200 nM.
On the same count and under the same terms, for `COCCCCC1(CNC(=O)C2CCCNC2)c2ccccc2Oc2ccccc21` (racemic) the value was 4000 nM; for `COCCCCC1(CNC(=O)[C@@H]2CNC[C@H](NS(=O)(=O)c3ccc(C)cc3)C2)c2ccccc2Oc2ccccc21` (racemic), 4 nM.
Same read-out and setting: in the case of `COCCCCC1(CNC(=O)[C@H]2CNC[C@@H](NS(=O)(=O)c3ccc(C)cc3)C2)c2ccccc2Oc2ccccc21` it was 500 nM.
A word on the inhibition: it is the drop in the measured response relative to a control, in per cent. With `O=C(NCC1c2ccccc2Oc2ccccc21)C1CCCNC1` (racemic), the inhibition in data set [2] was determined as 0%.
Consider `COCCCCC1(CNC(=O)[C@@H]2CNC[C@H](NS(=O)(=O)c3ccc(C)cc3)C2)c2ccccc2Oc2ccccc21` [listing 1 of 2 here], for which the Activity entry in [3] was “Dose-dependent effect”.
Broadly, the AUC(0-t) is exposure summed from dosing to a finite time, without extrapolation to infinity. The bioavailability is the share of a dose that reaches the circulation, judged against a reference dose that is usually intravenous. In general, Cmax refers to the peak of the concentration-time curve. What is called half-life is how long it takes for the measured level to halve. Higher therefore signals slow decline. `COCCCCC1(CNC(=O)[C@@H]2CNC[C@H](NS(=O)(=O)c3ccc(C)cc3)C2)c2ccccc2Oc2ccccc21` [listing 2 of 2 here]: the AUC(0-t) at 24 h in data set [4] stood at 0.75 µM·h. Further, the bioavailability in [5] worked out at 18%. Besides, the IC50 was 25 nM in data set [6]; above 30000 nM in data set [9]; above 30000 nM in data set [11]; above 30000 nM in data set [12]; 3 nM in [1]; above 30000 nM in data set [18]. Also, the IC50 in data set [19] and in [20] was above 30000 nM throughout. Further, the Time was determined as 3.1 h in data set [7] and 7.8 h in [17]. Moreover, the Vd in [8] is 5.3 L/kg. The clearance in data set [10] is 43.3 mL/min/kg. Moreover, the Cmax in data set [13] was found to be 222 nM. In addition, the Activity is given as 28 mmHg in [14] and 58 mmHg in [15]. Moreover, the half-life in data set [16] is 2.3 h. Besides, in data set [21], the “inhibition (INH)” value is reported as “tde”.
Regarding `Cc1ccc(S(=O)(=O)N[C@@H]2CNC[C@H](C(=O)NCC(c3ccccc3)c3ccccc3)C2)cc1`, in [1], the IC50 was above 30000 nM.
Broadly, the Kd is the free concentration of one partner at which half of the binding sites on the other are occupied at equilibrium, for simple one-to-one binding. In the case of `OC(CC1c2ccccc2Sc2ccccc21)CN1CCCC1` (racemic), the equilibrium dissociation constant (Kd) in data set [22] is above 500000 nM. For the same compound, the IC50 in data set [1] is above 100000 nM.
The corresponding values for `CC(O)CN1CC2c3ccccc3Nc3ccccc3C2C1` (racemic) are above 500000 nM and above 100000 nM.
In the case of `Cc1ccc(S(=O)(=O)N[C@H]2CNC[C@@H](C(=O)NCC3c4ccccc4Oc4ccccc43)C2)cc1` (racemic), the IC50 in data set [1] was 90 nM.
The same measure, in the same setting: for `Cc1ccc(S(=O)(=O)N[C@H]2CNC[C@@H](C(=O)NCC(c3ccccc3)c3ccccc3)C2)cc1` the value was 500 nM.
